# This is a sample that favours compounds with a hit; in the whole collection about 2.6% have one here.
# HTRA1 inh: HTRA1 (human) protease inhibition. 340,000 compounds, 0.5% hits. recombinant HTRA1, FP-rhodamine activity-based probe, fluorescence polarization. Q92743. inhibition, % at 5.96 µM; in the data active means inhibition above about 36%;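 further: 0% = enzyme with DMSO and 100% = wells lacking enzyme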
# SIAE inh: inhibitors of human sialic acid acetylesterase SIAE; SIAE FP-Rh probe binding, fluorescence polarization; inhibition, % at 9.66 µM; 370,000 compounds, 0.69% hits; AID 1053197;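 active means inhibition above a cutoff: mean of compounds within the control limits plus 3 SD of those, cut at about 17% in these data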;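 further: 0% = plate median of compound wells and 100% = probe without SIAE protein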
# PRMT1 inh: PRMT1 (human) inhibition, primary screen | Q99873 | AID 652257 | inhibition, % at 2.79 µM | recombinant PRMT1, activity-based probe fluorescence polarization | 370,000 compounds, 1.3% hits;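 active means inhibition above about 21% made by adding two undisclosed values, limit read from the data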
# Target sequence (Q99873 whole entry, looked up): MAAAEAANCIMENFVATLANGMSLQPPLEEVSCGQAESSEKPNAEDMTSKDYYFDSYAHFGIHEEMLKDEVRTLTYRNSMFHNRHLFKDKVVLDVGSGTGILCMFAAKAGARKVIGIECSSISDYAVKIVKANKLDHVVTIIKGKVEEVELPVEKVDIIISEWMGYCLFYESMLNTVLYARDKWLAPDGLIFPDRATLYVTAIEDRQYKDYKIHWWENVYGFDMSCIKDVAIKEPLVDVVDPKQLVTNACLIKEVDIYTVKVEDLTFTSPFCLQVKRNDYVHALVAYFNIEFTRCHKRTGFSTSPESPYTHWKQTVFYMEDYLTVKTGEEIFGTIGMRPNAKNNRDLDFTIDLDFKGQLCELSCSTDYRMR
# TCR-CD3 inh: blocks the human TCR-CD3 interaction | TAMRA-labeled TCR probe fluorescence, biochemical | inhibition, % at 9.4 µM | 360,000 compounds, 0.37% hits; in the data active means inhibition above about 19%;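 further: recombinant mutant TCR 2C K166C tagged with TAMRA read by polarization; 0% = receptor in buffer alone and 100% = receptor with positive control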
# ABHD4 inh: inhibits mouse alpha/beta hydrolase domain 4; purified mABHD4, FP-Rh probe fluorescence polarization; inhibition, % at 8.92 µM; Q8VD66; 370,000 compounds, 0.54% hits;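 active means inhibition exceeding the mean over every tested compound plus 3 SD, cut at about 30% in these data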;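 further: 0% = plate median of compound wells and 100% = S159A mutant with DMSO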
# Target sequence (Q8VD66 whole entry, looked up, the tested form may be a part): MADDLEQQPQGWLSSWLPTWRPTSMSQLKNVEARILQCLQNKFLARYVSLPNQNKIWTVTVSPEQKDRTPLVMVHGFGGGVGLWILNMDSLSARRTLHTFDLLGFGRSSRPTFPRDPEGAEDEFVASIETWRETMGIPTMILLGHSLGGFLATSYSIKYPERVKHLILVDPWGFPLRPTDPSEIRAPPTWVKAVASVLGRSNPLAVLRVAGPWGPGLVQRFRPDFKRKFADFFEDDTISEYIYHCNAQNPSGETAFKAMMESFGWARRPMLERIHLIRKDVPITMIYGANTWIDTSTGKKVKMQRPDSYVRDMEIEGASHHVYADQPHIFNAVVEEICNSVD
#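 System: mouse ABHD4 enzyme, wild type / Medium: HEPES pH 7.0, NaCl, Pluronic buffer / Reagent: FP-Rh activity-based fluorescent probe / Control set: S159A mutant high control, sample median low control / Detection: fluorescence polarization with parallel and perpendicular emission, 525/598 nm / Schedule: 45 min + 60 min at 25 °C / Compound dosing: 8.92 µM, single dose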
# PRMT1 inh conf: confirmation of human PRMT1 inhibitors. AID 687036. shares compounds with PRMT1 inh. inhibition, % at 2.79 µM. 3,300 compounds, 42% hits. recombinant His-PRMT1, activity-based probe fluorescence polarization;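 active means mean inhibition across replicates above the hit cutoff derived for the earlier primary screen, cut at about 22% in these data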
# * = called active by the depositor; x = no result given.
SMILES,HTRA1 inh,SIAE inh,PRMT1 inh,TCR-CD3 inh,ABHD4 inh,PRMT1 inh conf
O=C1NC(c2ccccc2)=N/C1=C/c1ccco1,1.0,6.1,33.9*,3.9,8.8,2.5
Cc1oc(-c2cccc(Cl)c2)nc1CS(=O)(=O)CC(=O)NCCN1CCOCC1,0.2,3.1,-3.6,4.6,-0.9,x
Cc1ccccc1CC(=O)NCCN1CCOCC1,-0.3,1.9,1.1,2.8,2.9,x
CC(C)(C)c1cc(C(=O)N/N=C/c2ccc(F)cc2)n(-c2ccccc2)n1,-21.4,1.4,1.9,-1.8,-5.0,x
Cc1cc(C)nc(SCC(=O)c2cc3ccccc3oc2=O)n1,1.2,4.8,25.2*,5.1,4.3,8.3
C=CCOC(=O)N1CCN(C(=O)c2ccc3nc(C)n(C4CCCC4)c3c2)CC1,x,9.9,-5.8,x,4.0,x
CCn1c(SCC(=O)Nc2ccc(C(N)=O)cc2)nc2sc(C)c(C)c2c1=O,x,-7.0,1.6,x,2.2,x
COc1ccc(CCNC2CC(=O)N(CCc3ccccc3)C2=O)cc1 (stereo not given),0.3,0.7,45.1*,-0.4,-2.2,-1.5
O=C(c1ccccc1)c1ccccc1N1C(=O)C=CC1=O,-6.4,-7.6,84.8*,-2.8,0.2,97.0*
CCN(CC)C(=O)CC[C@H]1CC[C@]2(CCCN(Cc3ccccc3)C2)O1,x,1.5,0.1,x,2.8,x
CCC(=O)Nc1cccc(C2=NOC3(C2)C[C@@H](C(N)=O)N(C(=O)C(c2ccccc2)c2ccccc2)C3)c1 (stereo not given in full),-20.4,-2.7,3.2,1.5,-13.4,x
Cc1cccc(Cn2c(C(=O)OC(C)C)cc3c2ccn3C)c1,-2.5,2.3,36.0*,4.8,15.2,3.4
COc1cc(CNc2ccc(N3CCOCC3)cc2)cc(Br)c1OC,28.3,12.4,6.0,-4.0,12.7,x
CC(CC(=O)c1cccs1)CC(=O)c1cccs1,-1.0,-0.7,-0.2,1.8,4.2,x
COc1ccc(-n2c(C)c3c(OC)cccc(=O)c3c2C)cc1,13.6,-1.5,13.9,-9.9,15.3,x
Cc1cc(C)cc(C(=O)Nc2nc3ccccc3[nH]2)c1,0.3,-2.8,-0.7,-1.1,17.6,x
CCOc1cccc(N2C(=O)CC(N3CCC(C(N)=O)(N4CCCCC4)CC3)C2=O)c1 (stereo not given),-1.8,-0.3,40.3*,4.8,-4.6,-0.3
O=C(NC(=S)NC(=O)c1ccccc1F)c1ccccc1F,-1.2,-5.4,28.1*,-5.8,-1.5,1.8
CN1CCC(CNC(=O)Nc2csc3ccccc23)CC1,x,1.5,42.4*,-7.5,2.6,-0.7
COc1ccc2c(c1)CCCN2C(=O)C1CCCN(S(=O)(=O)c2ccc(C)c(C)c2)C1 (stereo not given),x,1.3,-0.4,x,-1.3,x
Cc1ccc2c(c1)c1c(n2CC(O)CN2C(=O)CNC2=O)C(=O)CCC1 (stereo not given),0.1,10.7,33.1*,-8.1,9.8,1.2
O=C1CC(N2CCC(O)CC2)C(=O)N1c1ccc(Br)cc1 (stereo not given),3.4,-2.3,57.1*,-7.6,-2.3,1.7
NC(=O)C1(N2CCCCC2)CCN(C(=S)Nc2ccc(S(N)(=O)=O)cc2)CC1,-1.9,2.3,26.5*,-0.6,-7.1,36.0*
COC(=O)c1cc(-c2ccc(C(C)=O)cc2)c(=O)n2c1CCC2,x,8.5,-1.1,x,3.9,x
CCOC(=O)CC(=O)CSc1nccc(-c2cccnc2)n1,-8.5,0.3,37.9*,-4.9,4.8,7.8
SMILES,HTRA1 inh,SIAE inh,PRMT1 inh,TCR-CD3 inh,ABHD4 inh,PRMT1 inh conf
CC(=O)NC1=NC(=O)/C(=C/c2cc(C)n(-c3cccc(C(=O)O)c3)c2C)S1,x,-4.5,57.1*,6.8,8.8,9.3
COC(=O)C1CN(Cc2cn(Cc3ccc(OC)cc3)nn2)CCS(=O)(=O)N1Cc1ccc(C)cc1 (stereo not given),x,4.6,1.8,x,2.9,x
CCN1CCN(C(=S)c2ccc(Cl)c(Cl)c2)CC1,-6.3,1.9,63.5*,-3.2,-2.5,48.6*
CC12C=CC(C)(C3C(=O)NC(=O)C31)C1C3C(=O)NC(=O)C3C12 (stereo not given),x,0.3,-0.1,4.2,2.7,x
C=C1[C@@H](CCO)N(S(=O)C(C)(C)C)C[C@@H]1C (stereo not given in full),x,-5.1,-5.7,-1.0,-5.4,x
Nc1nc2ccc(S(=O)(=O)N3CCCCC3)cc2s1,2.3,7.9,29.6*,-1.6,-0.7,73.1*
O=C(CCc1c[nH]c2ccccc12)Nc1ccc(Nc2cccnc2)cc1,x,10.9,-2.3,-3.8,8.8,x
N#CC1=C(N)C2=CCCC[C@H]2[C@H](c2ccc(Br)cc2)C1(C#N)C#N,-4.7,x,x,x,x,x
O=C(CCCOc1ccc(Cl)cc1Cl)Nc1cc(S(=O)(=O)N2CCOCC2)ccc1N1CCOCC1,-26.4,-4.0,0.7,5.2,6.4,x
CN(C)/C=C(\C(=O)c1ccccc1)c1nnnn1-c1ccc(F)cc1,-0.5,-4.5,0.0,-6.3,-3.4,x
CC(C)C(=O)Nc1nnc(Cc2c[nH]c3ccccc23)s1,2.8,-1.1,-5.8,7.4,-4.9,x
CCOc1ccc(/C=N/O)cc1,1.7,-1.8,1.5,1.8,-9.8,x
Cc1ccc(Cc2c(-c3ccco3)nc3c(C)cc(Br)cn23)cc1,x,-2.8,33.0*,-3.1,6.9,18.4
O=C(Nc1cccc(Cl)c1)c1ccc2ncsc2c1,-30.5,-24.1,31.9*,0.6,-28.6,-2.0
O=C1CCC[C@H]2Cc3nc4cc5c(cc4cc3C[C@]23CCCN13)OCO5,x,0.1,1.8,x,-4.0,x
CCC[C@H]1[C@@H](OC(=O)Oc2ccc([N+](=O)[O-])cc2)CC[C@@]23CCCN2C(=O)CCC[C@@H]13,x,-0.6,-1.5,x,1.1,x
O=[N+]([O-])c1ccc(N=Cc2sc3ccccc3c2O)cc1,-1.1,-1.9,48.7*,2.3,-4.2,5.9
C[C@@H]1CN([C@H](C)CO)C(=O)c2cc(Br)cnc2O[C@H]1CN(C)C(=O)c1ccc(F)cc1,x,0.2,-5.6,3.4,-1.5,x
NS(=O)(=O)c1ccc(NC(=O)CSc2nc3ccccc3c(=O)n2-c2ccc(Br)cc2)cc1,x,-22.0,3.1,x,-34.1,x
Nc1ccc(-n2cc(-c3ccccc3)[nH]c2=S)cc1,16.8,-1.5,45.0*,5.5,1.1,20.1
CCN(CC)c1ccc(/C=C(/C#N)c2nc3ccc(C)cc3[nH]2)c(OC(C)C)c1,18.0,-7.7,48.3*,-8.6,-10.6,53.1*
O=C(CC1Sc2ncnn2C1=O)Nc1ccccc1 (stereo not given),-1.9,11.4,76.5*,4.0,-4.0,74.2*
NC(=O)SCC(=O)Nc1ccc(Cl)c(Cl)c1,-5.4,-36.4,49.2*,1.9,-8.6,94.1*
CC(=O)NC1=C(NC2CCS(=O)(=O)C2)C(=O)c2ccccc2C1=O (stereo not given),1.8,0.6,43.9*,1.8,4.3,67.4*
Cc1[nH]c2ccccc2c1CC(=O)Nc1ccc(Nc2cccnc2)c(-c2cc(C(F)(F)F)cc(C(F)(F)F)c2)c1,x,-0.6,2.7,-9.7,6.9,x
CCOC(=O)c1c(-c2ccco2)csc1NC(=O)COC(=O)c1cnc(C)cn1,-8.4,3.9,36.1*,5.1,11.2,4.0

# Compound activity deposited in PubChem by The Scripps Research Institute Molecular Screening Center.
